Key:
[1] = biological target: Bromodomain-containing protein 4 (Homo sapiens, UniProt O60885); assay: Binding affinity to human N-terminal His6-tagged BRD4 BD1-BD2 (K57 to K550 residues) after 1 hr using alexa-647 conjugated probe by TR-FRET assay
[2] = tested on: Mus musculus; assay: Inhibition of LPS-induced IL-6 release in po dosed CD-1 mouse serum administered for 1 hr followed by LPS challenge measured after 2 hrs by immunoassay; assay type: functional, organism-based
Method in brief: (§1)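 Compound given orally to mice, followed by an LPS challenge. Plasma IL-6 and plasma compound concentration were both measured 2 hours after LPS. Inhibition was related to dose and to plasma concentration at the time of cytokine measurement. Values are mean ± SE, n=5 per group.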

[3] = tested on: Mus musculus; assay: Oral absorption in mouse at 10 mg/kg; assay type: ADME, organism-based; conditions: in vivo
Method in brief: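 Oral absorption is expressed as FaFg, calculated as F/(1-Clp/Qh). Liver blood flow (Qh) was 5.2 L/hr/kg for mouse and 3.8 L/hr/kg for rat. Mouse dosing was 3 mg/kg IV and 10 mg/kg PO; rat dosing was 1 mg/kg IV and PO.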

[4] = Oral bioavailability in mouse at 10 mg/kg; assay type: ADME, organism-based; conditions: in vivo
Method in brief: (§2)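 Mouse PK: 3 mg/kg IV and 10 mg/kg PO. Clearance is expressed unbound, Cl_p,u in L/hr/kg. AUC is unbound, in µM*hr. FaFg is computed as F/(1-Clp/Qh), with mouse liver blood flow Qh 5.2 L/hr/kg. Unbound plasma fraction was measured separately.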

[5] = Plasma clearance in rat at 1 mg/kg, iv; assay type: ADME, organism-based
[6] = biological target: Adenosine receptor A2a (Homo sapiens) (UniProt P29274); conditions: HEK293, 10 uM
[7] = Intrinsic clearance in monkey liver microsomes; assay type: ADME, Macaca mulatta, microsome; conditions: rhesus monkey, read-out: CLH (converted)
[8] = Fraction unbound in rat plasma at 1 uM after 4 hrs by LC-MS/MS method; assay type: ADME, cell-free
[9] = biological target: SWI/SNF-related matrix-associated actin-dependent regulator of chromatin subfamily A member 4 (Homo sapiens, UniProt P51532); assay: Binding affinity to human SMARCA4 (A1448 to S1575 residues) expressed in bacterial expression system by BROMOscan assay
[10] = tested on: Kasumi 1; assay: Antitumor activity against gamma-irradiated human Kasumi-1 cells xenografted in NOD.SCID mouse assessed as tumor growth inhibition at 1 mg/kg, po qd for 25 days relative to control; assay type: functional; conditions: Kasumi 1, light or radiation study, 600 h, read-out: TGI
Method in brief: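 Kasumi-1 AML xenograft in mice, with tumor growth inhibition (TGI) as the read-out. For the test agent, dosing was oral, once daily at 1 mg/kg for 25 days, with tolerability tracked as body-weight loss. For 5-azacitidine, dosing was IV, Q7d, at 8 mg/kg.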

[11] = Half life in rat at 1 mg/kg, po; assay type: ADME, organism-based; conditions: in vivo
[12] = biological target: Bromodomain-containing protein 9 (Homo sapiens, UniProt Q9H8M2); assay: Binding affinity to human BRD9 (R130 to V259 residues) expressed in bacterial expression system by BROMOscan assay
[13] = tested on: Mus musculus; assay: Inhibition of LPS-induced IL-6 release in po dosed CD-1 mouse serum assessed as plasma concentration required to show 50% inhibition administered for 1 hr followed by LPS challenge measured after 2 hrs by immunoassay; assay type: functional, organism-based; method in brief: as §1
[14] = biological target: Bromodomain-containing protein 3 (Homo sapiens, UniProt Q15059); assay: Binding affinity to BRD3 BD1 to BD2 (P24 to A416 residues) (unknown origin)
[15] = biological target: Translocator protein (Homo sapiens, UniProt P30536); assay: Antagonist activity at peripheral benzodiazepine receptor (unknown origin)
[16] = biological target: Histone acetyltransferase KAT2B (Homo sapiens, UniProt Q92831); assay: Binding affinity to human PCAF (G715 to D831 residues) expressed in mammalian expression system by BROMOscan assay
[17] = biological target: Bromodomain adjacent to zinc finger domain protein 2A (Homo sapiens, UniProt Q9UIF9); assay: Binding affinity to human BAZ2A (M1792 to L1905 residues) expressed in bacterial expression system by BROMOscan assay
[18] = Intrinsic clearance in monkey hepatocytes; assay type: ADME, cell-based, Macaca mulatta, Hepatocyte; conditions: rhesus monkey, read-out: CLH (converted)
[19] = Oral bioavailability in human at 1 mg; assay type: ADME, organism-based; conditions: in vivo
Method in brief: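 Human F (%) was estimated from observed F in preclinical species. It accompanies a clinical 1 mg oral dose given to cancer patients (n = 3).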

[20] = Half life in human at 1 mg, po; assay type: ADME; conditions: in vivo
Method in brief: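 Clinical PK in subjects with cancer after a single 1 mg oral dose, n = 3. Apparent clearance was reported as PO CLp/F in L/hr.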

[21] = biological target: Transcription intermediary factor 1-alpha (Homo sapiens, UniProt O15164); assay: Binding affinity to human TRIM24 (PHD, Bromo) (P790 to P977 residues) expressed in bacterial expression system by BROMOscan assay
[22] = Oral bioavailability in rat at 1 mg/kg; assay type: ADME, organism-based; conditions: in vivo
Method in brief: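 In rats, 1 mg/kg was given by both IV and PO routes. IV clearance is unbound (Cl_p,u, L/hr/kg). FaFg is taken as F/(1-Clp/Qh), using rat Qh 3.8 L/hr/kg. Unbound plasma fraction was determined in rat plasma.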

[23] = biological target: Translocator protein (Rattus norvegicus) (UniProt P16257); assay: Displacement of [3H]PK-11195 from peripheral benzodiazepine receptor in rat heart at 10 uM
[24] = Plasma clearance in iv dosed dog; assay type: ADME, organism-based, Canis lupus familiaris
[25] = organism: Rattus norvegicus; assay: Drug excretion in rat using radiolabelled compound; assay type: ADME; conditions: in vivo
[26] = biological target: Protein polybromo-1 (Homo sapiens, UniProt Q86U86); assay: Binding affinity to human PBRM1 bromodomain-2 (S178 to E291 residues) expressed in bacterial expression system by BROMOscan assay
[27] = tested on: Liver; assay: Unbound intrinsic clearance in rat liver microsomes at 10 uM preincubated for 5 mins followed by NADPH addition measured after 60 mins by HPLC-UV-MS analysis; assay type: ADME, microsome; conditions: 1 h
[28] = tested on: Mus musculus; assay: Toxicity in NOD.SCID mouse assessed as maximum mean body weight loss at 1 mg/kg, po qd for 25 days (reference value: 9%); assay type: organism-based; conditions: in vivo, 600 h
[29] = biological target: Peregrin (Homo sapiens, UniProt P55201); assay: Binding affinity to human BRPF1 (E627 to G740 residues) expressed in bacterial expression system by BROMOscan assay
[30] = tested on: Liver; assay: Unbound intrinsic clearance in human liver microsomes at 10 uM preincubated for 5 mins followed by NADPH addition measured after 60 mins by HPLC-UV-MS analysis; assay type: ADME, microsome; conditions: 1 h
[31] = Intrinsic clearance in human hepatocytes; assay type: ADME, cell-based, Hepatocyte; conditions: read-out: CLH (converted)
[32] = tested on: Mus musculus; assay: Plasma unbound clearance in mouse at 3 mg/kg, iv; assay type: ADME, organism-based; conditions: in vivo; method in brief: as §2
[33] = biological target: Histone acetyltransferase KAT2A (Homo sapiens, UniProt Q92830); assay: Binding affinity to human GCN5L2 (E726 to K837 residues) expressed in bacterial expression system by BROMOscan assay
[34] = biological target: Transcription initiation factor TFIID subunit 1-like (Homo sapiens, UniProt Q8IZX4); assay: Binding affinity to human TAF1L (2) (Q1523 to D1654 residues) expressed in bacterial expression system by BROMOscan assay

Bromodomain-containing protein 9, sequence (Q9H8M2 whole entry, the tested form may be a part): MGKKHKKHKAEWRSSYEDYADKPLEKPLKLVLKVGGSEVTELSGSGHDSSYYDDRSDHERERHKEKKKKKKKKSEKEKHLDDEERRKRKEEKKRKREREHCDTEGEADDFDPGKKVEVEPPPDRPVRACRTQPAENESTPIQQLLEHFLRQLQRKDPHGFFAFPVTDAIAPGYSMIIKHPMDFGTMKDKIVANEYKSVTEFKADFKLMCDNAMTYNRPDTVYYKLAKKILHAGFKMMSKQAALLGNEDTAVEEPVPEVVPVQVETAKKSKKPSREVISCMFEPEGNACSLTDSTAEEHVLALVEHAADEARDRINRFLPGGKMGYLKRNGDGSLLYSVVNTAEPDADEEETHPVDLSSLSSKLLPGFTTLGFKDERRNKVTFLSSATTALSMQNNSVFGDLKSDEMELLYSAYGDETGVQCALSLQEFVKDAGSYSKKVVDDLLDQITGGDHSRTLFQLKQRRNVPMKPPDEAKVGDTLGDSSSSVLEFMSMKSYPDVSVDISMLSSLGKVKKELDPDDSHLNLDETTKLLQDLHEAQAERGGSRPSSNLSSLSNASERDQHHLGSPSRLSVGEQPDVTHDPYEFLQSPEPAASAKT
Transcription intermediary factor 1-alpha, sequence (O15164 whole entry, the tested form may be a part): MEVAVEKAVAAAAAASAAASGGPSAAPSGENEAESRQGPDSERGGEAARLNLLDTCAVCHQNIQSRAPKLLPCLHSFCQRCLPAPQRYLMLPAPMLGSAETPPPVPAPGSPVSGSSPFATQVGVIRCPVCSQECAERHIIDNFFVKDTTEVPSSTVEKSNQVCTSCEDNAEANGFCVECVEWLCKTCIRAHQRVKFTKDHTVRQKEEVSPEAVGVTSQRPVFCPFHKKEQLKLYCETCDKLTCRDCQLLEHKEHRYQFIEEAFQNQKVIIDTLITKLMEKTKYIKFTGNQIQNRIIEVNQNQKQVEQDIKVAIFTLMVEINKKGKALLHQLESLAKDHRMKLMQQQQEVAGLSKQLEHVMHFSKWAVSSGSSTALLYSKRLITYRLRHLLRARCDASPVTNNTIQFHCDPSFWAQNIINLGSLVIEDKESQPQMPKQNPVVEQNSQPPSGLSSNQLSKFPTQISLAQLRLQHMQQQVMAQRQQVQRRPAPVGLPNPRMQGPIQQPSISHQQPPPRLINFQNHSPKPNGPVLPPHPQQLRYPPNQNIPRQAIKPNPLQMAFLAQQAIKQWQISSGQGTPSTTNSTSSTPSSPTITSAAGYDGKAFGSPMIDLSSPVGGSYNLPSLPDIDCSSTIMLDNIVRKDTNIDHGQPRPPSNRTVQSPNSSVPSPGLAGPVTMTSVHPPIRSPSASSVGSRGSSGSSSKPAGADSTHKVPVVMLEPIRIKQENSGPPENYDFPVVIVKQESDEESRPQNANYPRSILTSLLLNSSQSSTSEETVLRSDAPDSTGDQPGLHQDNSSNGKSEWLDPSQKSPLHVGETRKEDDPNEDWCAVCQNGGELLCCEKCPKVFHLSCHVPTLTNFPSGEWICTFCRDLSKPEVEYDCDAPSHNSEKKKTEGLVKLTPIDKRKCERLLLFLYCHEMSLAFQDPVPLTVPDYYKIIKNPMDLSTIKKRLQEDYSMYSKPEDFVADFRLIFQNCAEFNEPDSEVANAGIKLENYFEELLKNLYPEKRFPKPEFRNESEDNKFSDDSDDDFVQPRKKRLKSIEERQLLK
Translocator protein (Rattus norvegicus), sequence (P16257 whole entry, looked up): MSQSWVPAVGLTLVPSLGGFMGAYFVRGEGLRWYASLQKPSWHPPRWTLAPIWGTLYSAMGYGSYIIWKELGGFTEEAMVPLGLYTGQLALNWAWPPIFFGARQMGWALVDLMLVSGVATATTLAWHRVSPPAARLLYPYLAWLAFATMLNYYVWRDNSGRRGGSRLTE
Adenosine receptor A2a (Homo sapiens), sequence (P29274 whole entry, looked up): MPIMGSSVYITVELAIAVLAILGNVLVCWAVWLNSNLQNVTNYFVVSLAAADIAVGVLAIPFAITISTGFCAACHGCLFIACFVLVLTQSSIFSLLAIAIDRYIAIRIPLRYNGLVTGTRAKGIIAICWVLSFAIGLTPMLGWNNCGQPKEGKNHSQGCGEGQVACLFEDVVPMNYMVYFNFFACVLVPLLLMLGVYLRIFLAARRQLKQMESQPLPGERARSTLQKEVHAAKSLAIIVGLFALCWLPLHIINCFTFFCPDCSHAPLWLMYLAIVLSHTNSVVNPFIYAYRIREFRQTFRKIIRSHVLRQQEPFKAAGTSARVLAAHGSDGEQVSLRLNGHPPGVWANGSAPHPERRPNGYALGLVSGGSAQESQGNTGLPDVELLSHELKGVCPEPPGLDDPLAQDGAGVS
Peregrin, sequence (P55201 whole entry, the tested form may be a part): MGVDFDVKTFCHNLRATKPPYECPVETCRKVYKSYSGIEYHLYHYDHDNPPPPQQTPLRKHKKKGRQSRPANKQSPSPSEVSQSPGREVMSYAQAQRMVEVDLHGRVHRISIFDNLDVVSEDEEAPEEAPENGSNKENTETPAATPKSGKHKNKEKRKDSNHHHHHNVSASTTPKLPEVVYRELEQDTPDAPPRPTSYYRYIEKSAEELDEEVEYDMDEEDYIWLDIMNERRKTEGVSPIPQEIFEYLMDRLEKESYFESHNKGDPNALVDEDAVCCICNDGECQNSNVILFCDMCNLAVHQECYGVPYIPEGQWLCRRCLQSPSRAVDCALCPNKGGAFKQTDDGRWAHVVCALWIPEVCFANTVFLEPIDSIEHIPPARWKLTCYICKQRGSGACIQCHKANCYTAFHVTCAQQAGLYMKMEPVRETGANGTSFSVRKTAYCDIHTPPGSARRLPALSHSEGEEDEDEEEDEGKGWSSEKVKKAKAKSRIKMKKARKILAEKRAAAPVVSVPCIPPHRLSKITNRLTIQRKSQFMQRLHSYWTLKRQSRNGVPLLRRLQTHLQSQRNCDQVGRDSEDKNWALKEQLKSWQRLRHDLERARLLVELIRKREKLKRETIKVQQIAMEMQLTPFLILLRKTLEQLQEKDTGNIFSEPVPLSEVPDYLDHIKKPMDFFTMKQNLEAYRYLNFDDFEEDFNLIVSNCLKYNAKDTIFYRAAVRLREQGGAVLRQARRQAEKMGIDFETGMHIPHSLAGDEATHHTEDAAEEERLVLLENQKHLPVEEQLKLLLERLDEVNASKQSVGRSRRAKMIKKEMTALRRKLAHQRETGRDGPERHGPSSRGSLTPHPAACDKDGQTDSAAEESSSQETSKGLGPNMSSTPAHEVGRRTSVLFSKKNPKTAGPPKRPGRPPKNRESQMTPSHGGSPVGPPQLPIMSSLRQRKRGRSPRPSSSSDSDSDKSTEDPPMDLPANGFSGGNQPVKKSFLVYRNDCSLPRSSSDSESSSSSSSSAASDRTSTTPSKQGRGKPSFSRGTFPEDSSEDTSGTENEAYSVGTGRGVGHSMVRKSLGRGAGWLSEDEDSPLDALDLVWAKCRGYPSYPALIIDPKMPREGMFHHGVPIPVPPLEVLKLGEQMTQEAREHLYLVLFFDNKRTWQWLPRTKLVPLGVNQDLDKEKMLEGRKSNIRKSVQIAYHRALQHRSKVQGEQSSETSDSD
Histone acetyltransferase KAT2A, sequence (Q92830 whole entry, the tested form may be a part): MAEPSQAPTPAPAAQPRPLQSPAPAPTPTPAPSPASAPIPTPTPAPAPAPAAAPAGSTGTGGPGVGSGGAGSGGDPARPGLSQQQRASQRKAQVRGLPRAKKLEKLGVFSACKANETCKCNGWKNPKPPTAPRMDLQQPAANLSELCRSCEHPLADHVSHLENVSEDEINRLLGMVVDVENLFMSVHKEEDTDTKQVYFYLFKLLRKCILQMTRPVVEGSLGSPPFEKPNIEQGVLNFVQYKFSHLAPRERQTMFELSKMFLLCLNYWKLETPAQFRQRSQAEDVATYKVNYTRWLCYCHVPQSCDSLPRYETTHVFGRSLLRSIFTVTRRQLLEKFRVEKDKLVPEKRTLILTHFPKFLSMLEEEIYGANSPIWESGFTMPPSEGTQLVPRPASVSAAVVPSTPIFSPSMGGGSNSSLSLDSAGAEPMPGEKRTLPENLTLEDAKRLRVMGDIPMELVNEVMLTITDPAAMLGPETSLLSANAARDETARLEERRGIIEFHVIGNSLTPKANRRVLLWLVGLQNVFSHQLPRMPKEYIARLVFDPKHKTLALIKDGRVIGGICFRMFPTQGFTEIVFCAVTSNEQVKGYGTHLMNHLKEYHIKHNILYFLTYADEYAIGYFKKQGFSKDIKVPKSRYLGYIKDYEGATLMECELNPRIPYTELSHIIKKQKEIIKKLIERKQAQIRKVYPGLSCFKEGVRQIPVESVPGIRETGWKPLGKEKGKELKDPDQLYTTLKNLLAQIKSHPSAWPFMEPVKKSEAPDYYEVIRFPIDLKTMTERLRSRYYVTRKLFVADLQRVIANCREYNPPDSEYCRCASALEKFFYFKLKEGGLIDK
Translocator protein, sequence (P30536 whole entry, the tested form may be a part): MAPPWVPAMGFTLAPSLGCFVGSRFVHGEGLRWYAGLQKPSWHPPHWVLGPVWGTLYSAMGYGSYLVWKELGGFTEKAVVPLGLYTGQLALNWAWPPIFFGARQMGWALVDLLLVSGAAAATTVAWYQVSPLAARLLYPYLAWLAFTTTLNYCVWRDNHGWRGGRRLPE

With `CCS(=O)(=O)Nc1ccc(Oc2ccc(F)cc2F)c(-c2cn(C)c(=O)c3[nH]ccc23)c1` [MIVEBRESIB] the Ki [1] was 1.5 nM, the inhibition [2] was “Dose-dependent effect” and the FaFg [3] was 0.9. It also gave a bioavailability [4] of 68 to 83%, a clearance [5] of 10 mL/min/kg and an inhibition [6] of 87%. It also gave a CLint scaled [7] of 38.3 mL/min/kg, a fraction unbound at 4 h, 1 µM [8] of 0.023 and a Kd [9] of over 1000 nM. It also gave an inhibition in vivo at 1 mg/kg [10] of 99%, a half-life [11] of 156 min and a Kd [12] of over 1000 nM. For the same compound, the Cp [13] was 0.03 to 0.1 µM, the Ki [14] was 12.2 nM and the IC50 [15] was 800 nM. It also gave a Kd [16] of over 1000 nM, a Kd [17] of over 1000 nM and a CLint scaled [18] of 51.7 mL/min/kg. For the same compound, the bioavailability [19] was 50%, the half-life [20] was 1510 min and the Kd [21] was over 1000 nM. The bioavailability [22] was 65%, the inhibition [23] was 86% and the clearance [24] was 3.17 mL/min/kg. For the same compound, the Drug excretion [25] was 76 %ID, the Kd [26] was over 1000 nM and the CL free [27] was under 4.9 L/h/kg. For the same compound, the Activity [28] was 6%, the Kd [29] was over 1000 nM and the CL free [30] was under 2.9 L/h/kg. It also gave a CLint scaled [31] of 14.5 mL/min/kg, a clearance [32] of 19 L/h/kg and a Kd [33] of over 1000 nM. For the same compound, the Kd [34] was over 1000 nM.

Source: ChEMBL document CHEMBL4017535 (J Med Chem, 2017)
